TDP2 absorb: blocks human TDP2 phosphodiesterase activity; recombinant TDP2, T5PNP hydrolysis, p-nitrophenol absorbance 415 nm; inhibition, % at 12.8 µM; O95551; 370,000 tested, 0.34% active;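 active = inhibition above the mean of all tested compounds plus 3 SD, set per campaign, cut at about 25% in these data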
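Assay system: Recombinant human TDP2 | Quantity: 120 nM TDP2 per well | Incubation: 2 h at 37 °C | Signal: Epi absorbance | Evaluation: Percent inhibition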
Rin1 Abl inh: inhibitors of human Rin1-Abl protein interaction | TR-FRET Rin1/Abl binding, biochemical | inhibition, % at 7.35 µM | 360,000 tested, 0.4% active | AID 588664; in the data active = inhibition above about 5%, passing the limit was not always enough
MBD2 DNA inh: MBD2-methylated oligo binding inhibition; TR-FRET, MBD2 binding to methylated oligonucleotide; 370,000 tested, 0.31% active; AID 686964; inhibition, % at 4.4 µM; Q9UBB5; in the data active = inhibition above about 13%
Target sequence (Q9UBB5 whole entry, looked up): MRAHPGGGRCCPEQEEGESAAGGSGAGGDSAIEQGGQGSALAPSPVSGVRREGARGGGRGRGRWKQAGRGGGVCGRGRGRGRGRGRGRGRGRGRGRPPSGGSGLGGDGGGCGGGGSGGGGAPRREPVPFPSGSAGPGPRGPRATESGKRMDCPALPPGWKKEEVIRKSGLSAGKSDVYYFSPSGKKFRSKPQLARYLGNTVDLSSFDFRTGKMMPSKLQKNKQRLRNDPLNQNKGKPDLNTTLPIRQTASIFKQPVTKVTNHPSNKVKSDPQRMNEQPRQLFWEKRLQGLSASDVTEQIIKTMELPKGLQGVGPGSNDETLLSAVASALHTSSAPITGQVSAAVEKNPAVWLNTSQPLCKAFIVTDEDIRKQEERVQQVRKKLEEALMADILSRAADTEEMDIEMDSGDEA
LEDGF integ inh: blocks HIV-1 LEDGF/p75-dependent DNA integration. 370,000 tested, 0.64% active. inhibition, % at 3.7 µM. TR-FRET IN-LEDGF/p75 DNA integration, Eu/Cy5. AID 743269;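 active = inhibition above the screen-wide mean plus 3 SD, cut at about 13% in these data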;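 note: signal is the Cy5 over europium emission ratio at 671 and 618 nm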
UHRF1 binding: human UHRF1 methylated DNA binding inhibitors; 370,000 tested, 0.75% active; AID 687016; inhibition, % at 4.4 µM; UHRF1 binding to methylated oligo, TR-FRET; in the data active = inhibition above about 21%;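 note: UHRF1 SRA domain binding a hemimethylated CpG hairpin DNA probe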
Rin1-Abl confirm: confirmation of inhibitors of human Rin1-Abl interaction; shares compounds with Rin1 Abl inh; TR-FRET Rin1-Abl binding, purified proteins; inhibition, % at 7.35 µM; 1,300 tested, 49% active; AID 602124
GFP quench: counter-screen for Rin1-Abl inhibitors: GFP fluorescence quenchers; shares compounds with Rin1 Abl inh; inhibitors/quenchers counterscreen; inhibition, % at 6.75 µM; 1,300 tested, 8.5% active; AID 602125;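 note: ABL1-eGFP fusion protein alone without its partner RIN1-SBP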
UHRF1 DNA bind: counter-screen for MBD2 inhibitors: human UHRF1 methylated DNA binding inhibitors. UHRF1 binding to methylated oligonucleotide, TR-FRET. 1,000 tested, 25% active. shares compounds with MBD2 DNA inh. inhibition, % at 4.4 µM. AID 720530; in the data active = inhibition above about 21%;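 note: UHRF1 SRA domain binding a labeled hemimethylated CpG hairpin DNA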
MBD2 DBD conf: confirmation of human MBD2-DBD methylated oligonucleotide binding inhibitors; shares compounds with MBD2 DNA inh; TR-FRET MBD2-DBD binding to methylated oligonucleotide; inhibition, % at 4.4 µM; 1,000 tested, 26% active; in the data active = inhibition above about 14%
TDP2 confirm: human TDP2 inhibition, confirmation. shares compounds with TDP2 absorb. recombinant human TDP2, absorbance read-out. inhibition, % at 12.8 µM. 1,100 tested, 22% active. AID 743263; in the data active = inhibition above about 25%
IN multimer act: activates HIV-1 integrase multimerization in LEDGF counter-screen; 2,000 tested, 17% active; activation, % at 7.7 µM; shares compounds with LEDGF integ inh; TR-FRET HIV-1 integrase multimerization, biochemical; AID 1053131; in the data active = activation above about 8.9%
TRFRET interf: optically interferes with TR-FRET readout in LEDGF counter-screen. shares compounds with LEDGF integ inh. TR-FRET optical interference counterscreen, HIV-1 IN multimerization. inhibition, % at 7.7 µM. 2,000 tested, under 10 active;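 active = inhibition above the mean over all tested compounds plus 3 SD, which no compound reached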
LEDGF integ conf: confirmation of HIV-1 LEDGF/p75-dependent integration inhibitors; 2,000 tested, 36% active; TR-FRET LEDGF/p75-dependent HIV-1 integration, biochemical; inhibition, % at 3.7 µM; AID 1053136; shares compounds with LEDGF integ inh; in the data active = inhibition above about 14%
Of the large screens only hits and unclear results are named; the others gave an inactive call (follow-up assays come after a bar, where shown). Most compounds without a hit are left out; they make up all but 1.9% or so of the library. Cut-off read from the data, not from the text of the source, unless noted: active = inhibition above about 6.5%; inactive = the rest.

COc1cccc2c1[C@H](/C=C/c1ccccc1)[C@@H]([C@H](O)COC(C)=O)OC2	none (no result: Rin1 Abl inh)
COC(=O)[C@]12C[C@H](CC(=O)NCc3ccc(C)o3)C(=O)N(CCC3=CCCCC3)C1=C[C@H](C(C)C)O[C@@H]2C1CC1	none (no result: Rin1 Abl inh)
CC(=O)Nc1nc2ncccn2c1-c1ccc(C)cc1	none (no result: Rin1 Abl inh)
Cc1ccc(C(=O)NC2(O)C(=O)c3ccccc3C2=O)cc1C	TDP2 absorb 73.5, Rin1 Abl inh 11.7 | Rin1-Abl confirm 15.9 | GFP quench inactive | TDP2 confirm 74.6
O=c1cc(-c2ccc(O)c(O)c2)oc2c(C3O[C@H](CO)[C@@H](O)[C@H](O)[C@H]3O)c(O)cc(O)c12 (some centres not stated)	Rin1 Abl inh 22, LEDGF integ inh 68 | Rin1-Abl confirm 37 | GFP quench 14 | IN multimer act 81 | TRFRET interf inactive | LEDGF integ conf 90
Oc1ccc(/C=N/Nc2ccc(Cl)nn2)c(O)c1O	Rin1 Abl inh 29, LEDGF integ inh 70, UHRF1 binding 21 | Rin1-Abl confirm 27 | GFP quench 17 | IN multimer act 31 | TRFRET interf inactive | LEDGF integ conf 62
Cc1cc(/C=N/n2cnnc2)c(C)n1-c1ccc(Cl)cc1	none
C[C@H](O)[C@@H]1C(=O)N2CCc3c([nH]c4cccc(-c5ccccc5)c34)[C@@H]2C[C@@H]1N(C)C(=O)OCc1ccccc1	none (no result: Rin1 Abl inh)
CCOc1ccccc1N1CCN(CC(=O)NC(C)c2ccccc2)CC1 (configuration not stated)	none
COC(=O)c1cc2c(c3c4ccccc4n(S(C)(=O)=O)c13)C(=O)N(Cc1ccccc1)C2	none (no result: Rin1 Abl inh)
C=CCN1[C@@H](CC(C)C)COc2cc(F)ccc2S1(=O)=O	none (no result: Rin1 Abl inh)
COC(=O)C1CN(CCc2ccccc2)CCS(=O)(=O)N1Cc1ccccc1F (configuration not stated)	none (no result: Rin1 Abl inh)
N#C/C(=C\c1ccc(O)c(O)c1)C(=O)Nc1cccc2ncccc12	Rin1 Abl inh 8.7, MBD2 DNA inh 21, LEDGF integ inh 49, UHRF1 binding 28 | Rin1-Abl confirm 13 | GFP quench 14 | UHRF1 DNA bind inactive | MBD2 DBD conf inactive | IN multimer act 72 | TRFRET interf inactive | LEDGF integ conf 85
CCOc1cc(/C=C2/C(=O)N(c3ccccc3)N=C2C)ccc1OC(=O)c1ccco1	TDP2 absorb 77.0, Rin1 Abl inh 19.3, LEDGF integ inh 25.4 | Rin1-Abl confirm inactive | GFP quench inactive | TDP2 confirm 29.3 | IN multimer act inactive | TRFRET interf inactive | LEDGF integ conf inactive
O=C(Nc1ccc(F)cc1F)c1cc(-c2ccc(Cl)cc2)nc2ccccc12	none (no result: Rin1 Abl inh)
CCOc1ccc(C=Nn2c(-c3cccc(OC(C)C)c3)n[nH]c2=S)cc1	none (no result: Rin1 Abl inh)
O=C1C=CC(=O)c2c(O)c(N3CCN(CCOCCO)CC3)c(Br)c(O)c21	Rin1 Abl inh 39, LEDGF integ inh 50, UHRF1 binding 40 | Rin1-Abl confirm 54 | GFP quench 25 | IN multimer act 99 | TRFRET interf inactive | LEDGF integ conf 83
O=S(=O)(c1ccc(Br)cc1Cl)N1CCN(CCO)CC1	none
COc1cc2c(c(OC)c1)C(=O)O[C@H](C)C[C@@H]1O[C@H]1CCCCC(=O)C2	none (no result: Rin1 Abl inh)
Oc1ccc(/C=N/Nc2ncnc3c2ncn3Cc2ccccc2)cc1O	Rin1 Abl inh 12, LEDGF integ inh 18 | Rin1-Abl confirm 11 | GFP quench 9.1 | IN multimer act 57 | TRFRET interf inactive | LEDGF integ conf 66
Oc1ccc(-c2cn3c(n2)SCC3)cc1O	Rin1 Abl inh 26, LEDGF integ inh 52 | Rin1-Abl confirm 20 | GFP quench 15 | IN multimer act 72 | TRFRET interf inactive | LEDGF integ conf 58
CCOc1ccc(-n2c(SC/C=C/c3ccccc3)nnc2-c2cccs2)cc1	none (no result: Rin1 Abl inh)
O=C1C(=Cc2ccco2)CCC1=Cc1ccco1	Rin1 Abl inh 12, MBD2 DNA inh 103, LEDGF integ inh 91, UHRF1 binding 100 | Rin1-Abl confirm 17 | GFP quench 29 | UHRF1 DNA bind 96 | MBD2 DBD conf 53 | IN multimer act 14 | TRFRET interf inactive | LEDGF integ conf 93
COc1cccc(C2Nc3c(F)cc(Br)cc3C3C=CCC32)c1OC (configuration not stated)	none
C=C1c2cccc(O)c2C(=O)C2C(=O)[C@]3(O)C(=O)C(C(N)=O)C(=O)[C@@H](N(C)C)[C@@H]3[C@@H](O)[C@H]12 (some centres not stated)	Rin1 Abl inh 33, MBD2 DNA inh 90, LEDGF integ inh 86, UHRF1 binding 96 | Rin1-Abl confirm inactive | GFP quench inactive | UHRF1 DNA bind inactive | MBD2 DBD conf inactive | IN multimer act 37 | TRFRET interf inactive | LEDGF integ conf 52
CC(C)C[C@H]1COc2cccc(F)c2S(=O)(=O)N1C	none (no result: Rin1 Abl inh)
O=c1cc2c(=O)oc3cc(O)c(O)oc3c2c(O)c1O	Rin1 Abl inh 56, MBD2 DNA inh 95, LEDGF integ inh 89, UHRF1 binding 97 | Rin1-Abl confirm 51 | GFP quench 34 | UHRF1 DNA bind 92 | MBD2 DBD conf 109 | IN multimer act 80 | TRFRET interf inactive | LEDGF integ conf 91
CC(=O)c1ccc2c(c1)C1C=CCC1C(C(=O)O)N2 (configuration not stated)	Rin1 Abl inh 14, MBD2 DNA inh 104, LEDGF integ inh 90, UHRF1 binding 93 | Rin1-Abl confirm 13 | GFP quench 43 | IN multimer act 53 | TRFRET interf inactive | LEDGF integ conf 77

From PubChem BioAssay
